HKDC1 inhibitor: HKDC1 hexokinase inhibitors, primary screen, biochemical, fluorescence, uHTS. AID 493160, 2011. recombinant HKDC1, G6PDH/diaphorase resazurin coupled fluorescence. inhibition, % at 20 µM. 0.16% of 340,000 active. Q2TB90;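 active = inhibition above about 35% when tested at 20 µM, limit read from the data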;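 also: plate controls were DMSO wells with enzyme for no effect and DMSO wells lacking enzyme for full effect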
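Test system: recombinant HKDC1 (HK5) hexokinase enzyme, produced in-house; Amount: enzyme 5 µg/mL final; Buffer or medium: Tris pH 8.0 buffer with MgCl2, Tween-20, BSA, BME; Reagent: glucose and ATP substrates; Doses: 20 µM test compound, 1% DMSO; Incubation: 90 min reaction incubation at room temperature, dark; Detection: resorufin fluorescence at 613 nm.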
PfGluPho inh: PfG6PD enzyme inhibitors, primary screen, biochemical, fluorescence intensity, uHTS; 0.78% of 350,000 active; PfGluPho enzyme, NADPH resazurin-diaphorase fluorescence; inhibition, % at 20 µM;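 active = inhibition reaching at least a set limit at 20 µM in the primary screen, cut at about 59% in these data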;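 also: 0% = DMSO wells with substrate and 100% = DMSO wells lacking glucose-6-phosphate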
Neddylation inh: inhibitors of cullin neddylation, primary screen, biochemical, TR-FRET, uHTS, NAE and Ubc12; AID 651699, 2012; inhibition, % at 25 µM; 0.58% of 360,000 active; in the data active = inhibition above about 36%
Target sequence (P61081 whole entry, looked up): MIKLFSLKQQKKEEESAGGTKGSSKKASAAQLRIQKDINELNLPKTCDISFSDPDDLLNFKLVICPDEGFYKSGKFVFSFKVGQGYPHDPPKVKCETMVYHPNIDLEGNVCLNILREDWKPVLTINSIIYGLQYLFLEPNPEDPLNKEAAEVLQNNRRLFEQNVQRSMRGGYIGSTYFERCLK
Target sequence (Q13564 whole entry, looked up): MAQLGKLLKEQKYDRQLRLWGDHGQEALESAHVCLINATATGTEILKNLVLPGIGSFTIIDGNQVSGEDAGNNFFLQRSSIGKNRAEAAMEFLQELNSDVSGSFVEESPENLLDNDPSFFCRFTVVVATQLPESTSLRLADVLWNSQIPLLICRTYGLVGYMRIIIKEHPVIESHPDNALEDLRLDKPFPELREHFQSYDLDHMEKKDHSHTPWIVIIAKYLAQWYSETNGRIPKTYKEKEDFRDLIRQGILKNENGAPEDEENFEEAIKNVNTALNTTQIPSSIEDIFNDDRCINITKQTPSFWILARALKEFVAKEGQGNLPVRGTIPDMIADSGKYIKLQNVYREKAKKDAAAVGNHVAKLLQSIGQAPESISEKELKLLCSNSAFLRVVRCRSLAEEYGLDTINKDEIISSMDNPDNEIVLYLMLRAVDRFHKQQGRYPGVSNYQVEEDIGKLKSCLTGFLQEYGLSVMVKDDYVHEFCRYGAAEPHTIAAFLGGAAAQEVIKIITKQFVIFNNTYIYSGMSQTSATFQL
M18AAP inhibitor: PfM18AAP inhibitors, malaria aminopeptidase, primary screen, biochemical, QFRET, recombinant enzyme | inhibition, % at 7.35 µM | M18 aspartyl aminopeptidase (Plasmodium falciparum 3D7) | H-Glu-NHMec fluorogenic cleavage | AID 1822, 2009 | 1.2% of 290,000 active;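 active = inhibition above the campaign mean inhibition over all tested compounds plus 3 SD, cut at about 28% in these data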;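 also: 0% = plate median of test compound wells and 100% = 2 mM ZnCl2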
PfGluPho conf: PfG6PD inhibitors, hit retest, confirmation, biochemical, fluorescence intensity, single concentration; AID 504753, 2011; shares compounds with PfGluPho inh; inhibition, % at 20 µM; recombinant PfGluPho, NADPH-diaphorase-resazurin fluorescence; 34% of 2,400 active;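 active = inhibition of at least 50% at 20 µM in any single replicate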;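 also: 0% = DMSO with substrate and 100% = DMSO lacking glucose-6-phosphate substrate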
Diaph ctr 10uM: diaphorase inhibitors and chemical oxidizers, confirmation, counter-screen for P. falciparum G6PD inhibitor project, biochemical, fluorescence intensity, 10 µM NADPH. shares compounds with PfGluPho inh. diaphorase-coupled resazurin reduction, NADPH 10 uM. inhibition, % at 20 µM. 39% of 820 active. AID 504862, 2011;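 active = average inhibition reaching 50% or more with the compound at 20 µM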;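 also: resorufin red fluorescence formed as diaphorase reduces resazurin using NADPH; 0% = DMSO with enzyme and 100% = DMSO without enzyme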
Diaph ctr 30uM: diaphorase inhibitors and chemical oxidizers, confirmation, counter-screen for P. falciparum G6PD inhibitor project, biochemical, fluorescence intensity, 30 µM NADPH. shares compounds with PfGluPho inh. Diaphorase/resazurin coupled assay, resorufin fluorescence. inhibition, % at 20 µM. 29% of 820 active. AID 504863, 2011;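 active = inhibition averaging 50% or more, tested at 20 µM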;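 also: 0% = DMSO with enzyme and 100% = DMSO wells lacking diaphorase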
Numbers without * were called inactive. Rows were chosen to be rich in hits. Some 2.2% of all compounds tested hit in one or more screens of this group.

How did COc1cc(C#Cc2ccc3cc(C(C)(C)O)oc(=O)c3c2)cc(OC)c1 do in these assays?
HKDC1 inhibitor: 3; PfGluPho inh: 14; Neddylation inh: 23

Results for COc1cc2c(C#CCCCO)c(-c3ccc(C#N)cc3)oc(=O)c2cc1OC ?
HKDC1 inhibitor: 13; PfGluPho inh: 11

What do the screens show for `COc1ccc(NC(=O)c2cc(C3CCCCN3C(=O)C3CCCCC3)on2)c(C)c1` (stereo not given)?
Neddylation inh: 8

How did COc1cccc(/C=C2/CCC(CN(C)C)C2=O)c1 (stereo not given) do in these assays?
HKDC1 inhibitor: 17; PfGluPho inh: 70*; Neddylation inh: -9; PfGluPho conf: 39

What do the screens show for `CCNc1cc2c(cc1O)CCC1C2CCC2(C)C(O)CCC12` (stereo not given)?
HKDC1 inhibitor: 2; PfGluPho inh: 80*; Neddylation inh: -2; PfGluPho conf: 50*; Diaph ctr 10uM: -7; Diaph ctr 30uM: -8

What do the screens show for `COc1ccc(C(=O)c2c(C(F)(F)F)oc3c2C(=O)c2ccccc2C3=O)cc1OC`?
HKDC1 inhibitor: 20; PfGluPho inh: 80*; Neddylation inh: -30; M18AAP inhibitor: -3; PfGluPho conf: 53*; Diaph ctr 10uM: 44; Diaph ctr 30uM: 52*

Results for CNC(=S)N/N=C/c1c(C(=O)OC)cnn1-c1ccc(F)cc1F ?
HKDC1 inhibitor: -3; PfGluPho inh: 68*; Neddylation inh: -15; M18AAP inhibitor: 1; PfGluPho conf: 23

How did O=C(O)c1ccc(N2CC3CC(C2)c2cccc(=O)n2C3)c(NC(=S)Nc2ccc(Cl)cc2Cl)c1 (stereo not given) do in these assays?
HKDC1 inhibitor: -11; PfGluPho inh: 59*; Neddylation inh: 13; M18AAP inhibitor: 19; PfGluPho conf: 27

How did CNc1nc(Cl)c(SC)c(NCc2cccc(OC)c2)n1 do in these assays?
HKDC1 inhibitor: -1; PfGluPho inh: -2; Neddylation inh: -6; M18AAP inhibitor: 1

What do the screens show for `N#Cc1ccc2sn(-c3ccccc3)c(=O)c2c1`?
PfGluPho inh: 126*; Neddylation inh: -11; PfGluPho conf: 107*; Diaph ctr 10uM: -11; Diaph ctr 30uM: 8

How did CC(C)(C)C1=CC(=Nc2ccccc2N)C=C(C(C)(C)C)C1=O do in these assays?
HKDC1 inhibitor: 12; PfGluPho inh: 23; Neddylation inh: -2; M18AAP inhibitor: 1

What do the screens show for `Cc1cccc(NC(=O)c2sc3nc(-c4ccccc4)cn3c2C)n1`?
HKDC1 inhibitor: -7; PfGluPho inh: 61*; Neddylation inh: -95; M18AAP inhibitor: 4; PfGluPho conf: 11

Results for CCCCn1c(SCC(=O)c2ccccc2)nc2ccsc2c1=O ?
HKDC1 inhibitor: -6; PfGluPho inh: 2; Neddylation inh: 2; M18AAP inhibitor: -5

How did COC(=O)[C@H](C)NC(=O)c1cc2c(cn1)[nH]c1ccccc12 do in these assays?
HKDC1 inhibitor: -30; PfGluPho inh: 90*; Neddylation inh: 20; M18AAP inhibitor: 21; PfGluPho conf: 55*; Diaph ctr 10uM: 23; Diaph ctr 30uM: 1

How did CNC(=S)NNc1nc(-c2ccccc2)c2cc(Cl)ccc2n1 do in these assays?
HKDC1 inhibitor: -3; PfGluPho inh: 5; Neddylation inh: 13

What do the screens show for `Cc1ccc(Cc2c(-c3ccc(Cl)cc3)nc3ccc(Cl)cn23)cc1`?
PfGluPho inh: 86*; Neddylation inh: -21; PfGluPho conf: 0

Results for O=[N+]([O-])c1ccc(Sc2cccc3cccnc23)cc1 ?
HKDC1 inhibitor: 14; PfGluPho inh: 114*; Neddylation inh: -38; M18AAP inhibitor: -5; PfGluPho conf: 83*; Diaph ctr 10uM: 77*; Diaph ctr 30uM: 72*

What do the screens show for `O=C(NC(=S)Nc1ccc(-c2ccc(CO)o2)cc1)c1cccs1`?
HKDC1 inhibitor: 4; PfGluPho inh: 81*; Neddylation inh: 3; M18AAP inhibitor: 4; PfGluPho conf: 5

Results for CSc1nc(=S)cc(C)[nH]1 ?
HKDC1 inhibitor: -6; PfGluPho inh: 70*; Neddylation inh: 0; M18AAP inhibitor: 43*; PfGluPho conf: 18

What do the screens show for `COC(=O)c1cc(OC)c(OC)cc1NCC(=O)Nc1ccc(OC)c(OC)c1`?
HKDC1 inhibitor: 1; PfGluPho inh: -2; Neddylation inh: 16; M18AAP inhibitor: -5

How did COc1ccc(N2CCN(C(=O)CNC(=O)c3ccco3)CC2)cc1 do in these assays?
HKDC1 inhibitor: -4; PfGluPho inh: 7; Neddylation inh: -2; M18AAP inhibitor: -2

What do the screens show for `Clc1ccc(-c2cn3cc(Cl)ccc3n2)cc1`?
HKDC1 inhibitor: 0; PfGluPho inh: 72*; Neddylation inh: 3; M18AAP inhibitor: -5; PfGluPho conf: 34

How did CCC(=O)Nc1ccc(C(=O)COC(=O)Cc2ccsc2)cc1 do in these assays?
HKDC1 inhibitor: -6; PfGluPho inh: 11; Neddylation inh: -24

What do the screens show for `Clc1nnc(NC2CCCCC2)c(Cl)c1Cl`?
PfGluPho inh: -4; Neddylation inh: 4

How did NC(=O)c1ccc(NC(=O)C#Cc2ccccc2)cc1 do in these assays?
HKDC1 inhibitor: 5; PfGluPho inh: -4; Neddylation inh: 2; M18AAP inhibitor: 3

Results for CC(CC(=O)NCCc1ccc(F)cc1)c1ccccc1 (stereo not given) ?
HKDC1 inhibitor: -5; PfGluPho inh: 0; Neddylation inh: 4; M18AAP inhibitor: 0

Results for O=C(CCCC(=O)NN=Cc1ccccc1Cl)NN=Cc1ccccc1Cl ?
HKDC1 inhibitor: 6; PfGluPho inh: 86*; Neddylation inh: -15; PfGluPho conf: 42

How did COc1cc(/C=N/NC(=O)CSc2cc(C)c(Br)cc2C)ccc1O do in these assays?
HKDC1 inhibitor: 2; PfGluPho inh: -5; Neddylation inh: -1; M18AAP inhibitor: -7

What do the screens show for `COc1ccc(Cl)cc1NC(=O)c1cccc([N+](=O)[O-])c1O`?
HKDC1 inhibitor: 15; PfGluPho inh: 77*; Neddylation inh: -30; PfGluPho conf: 57*; Diaph ctr 10uM: 42; Diaph ctr 30uM: 38

Screening data as filed in PubChem BioAssay.
